Laboratory results reported in ChEMBL document CHEMBL1154044, “5-Nitro-2-furyl derivative actives against Trypanosoma cruzi: preliminary in vivo studies” (Eur J Med Chem, 2009).

Columns and labels:
[1] = test system: Mus musculus; assay: Toxicity in CD1 mouse heart at 450 mg/kg, po after 3 days by histological study; type: organism-based; design: dose 450 mg/kg, route oral; conditions: in vivo, 72 h
Method in brief: (§1)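 Healthy female CD1 mice (20–22 g), 5–7 per group, given a single oral (intragastric) or i.p. dose in saline:Tween 80 (4:1) vehicle. Sacrificed on day 3 after ether anaesthesia. Organs fixed in 10% aqueous formalin for histology. Scored against untreated animals from no change to +++ (many changes).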

[2] = test system: Mus musculus; assay: Toxicity in CD1 mouse heart at 300 mg/kg, ip after 3 days by histological study; type: organism-based; design: dose 300 mg/kg, route intraperitoneal; conditions: in vivo, 72 h; method in brief: as §1
[3] = test system: Mus musculus; assay: Toxicity in CD1 mouse lung at 450 mg/kg, po after 3 days by histological study; type: organism-based; design: dose 450 mg/kg, route oral; conditions: in vivo, 72 h; method in brief: as §1
[4] = test system: Mus musculus; assay: Toxicity in CD1 mouse lung at 300 mg/kg, ip after 3 days by histological study; type: organism-based; design: dose 300 mg/kg, route intraperitoneal; conditions: in vivo, 72 h; method in brief: as §1
[5] = test system: Mus musculus; assay: Toxicity in CD1 mouse brain at 450 mg/kg, po after 3 days by histological study; type: organism-based; design: dose 450 mg/kg, route oral; conditions: in vivo, 72 h; method in brief: as §1
[6] = test system: Mus musculus; assay: Toxicity in CD1 mouse brain at 300 mg/kg, ip after 3 days by histological study; type: organism-based; design: dose 300 mg/kg, route intraperitoneal; conditions: in vivo, 72 h; method in brief: as §1
[7] = test system: Trypanosoma cruzi; assay: Growth inhibition of Trypanosoma cruzi Tulahuen 2 epimastigote at 5 uM after 5 days; type: functional; conditions: Trypanosoma cruzi, Tulahuen 2, 120 h; read-out: GI
[8] = test system: Mus musculus; assay: Toxicity in CD1 mouse assessed as decrease in weight respect to day zero at 450 mg/kg, po after 3 days; type: organism-based; design: dose 450 mg/kg, route oral; scale not given: the % may be the effect or the level left; conditions: in vivo, 72 h
Method in brief: (§2)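 Healthy 2-month-old female CD1 mice (20–22 g, 5–7 per group) received one dose. Oral doses of 450 or 300 mg/kg were given by intragastric syringe; i.p. doses of 300 or 150 mg/kg by injection. Drugs were suspended in saline:Tween 80 (4:1), and a vehicle-only control was included. Mice were weighed and observed daily for 3 days. Weight change is expressed as percent relative to day zero.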

[9] = test system: Mus musculus; assay: Toxicity in CD1 mouse assessed as survival at 450 mg/kg, po after 3 days; type: organism-based; design: dose 450 mg/kg, route oral; conditions: in vivo, 72 h
Method in brief: (§3)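 Healthy 2-month-old female CD1 mice (20–22 g), groups of 5–7, given one oral dose by intragastric syringe or one i.p. injection. Compound suspended in saline:Tween 80 (4:1) with sonication just before dosing; vehicle-treated controls included. Weighed and observed daily over 3 days for skin, physical aspect, activity and faeces; survival recorded at day 3.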

[10] = test system: Mus musculus; assay: Toxicity in CD1 mouse assessed as increase in weight respect to day zero at 300 mg/kg, ip after 3 days; type: organism-based; design: dose 300 mg/kg, route intraperitoneal; conditions: in vivo, 72 h; method in brief: as §2
[11] = test system: Mus musculus; assay: Toxicity in CD1 mouse assessed as survival at 300 mg/kg, ip after 3 days; type: organism-based; design: dose 300 mg/kg, route intraperitoneal; conditions: in vivo, 72 h; method in brief: as §3
[12] = test system: Mus musculus; assay: Toxicity in CD1 mouse assessed as leukocyte level at 450 mg/kg, po after 3 days; type: organism-based; design: dose 450 mg/kg, route oral; conditions: in vivo, 72 h
Method in brief: (§4)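 Healthy female CD1 mice (5–7 per group) received a single oral dose of 450 mg/kg or an i.p. dose of 300 mg/kg, with vehicle controls. On day 3 they were sacrificed under ether anaesthesia. Blood was drawn from the subclavian artery and kept at 0 °C in EDTA or heparin. Leukocytes, haemoglobin, haematocrit, GPT and GOT were measured within 24 h and compared with normal ranges.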

[13] = test system: Mus musculus; assay: Toxicity in CD1 mouse assessed as leukocyte level at 300 mg/kg, ip after 3 days; type: organism-based; design: dose 300 mg/kg, route intraperitoneal; conditions: in vivo, 72 h; method in brief: as §4
[14] = test system: Mus musculus; assay: Toxicity in CD1 mouse assessed as haemoglobin level at 450 mg/kg, po after 3 days; type: organism-based; design: dose 450 mg/kg, route oral; conditions: in vivo, 72 h; method in brief: as §4
[15] = test system: Mus musculus; assay: Toxicity in CD1 mouse assessed as haemoglobin level at 300 mg/kg, ip after 3 days; type: organism-based; design: dose 300 mg/kg, route intraperitoneal; conditions: in vivo, 72 h; method in brief: as §4
[16] = test system: Mus musculus; assay: Toxicity in CD1 mouse assessed as hematocrite level at 450 mg/kg, po after 3 days; type: organism-based; design: dose 450 mg/kg, route oral; conditions: in vivo, 72 h; method in brief: as §4
[17] = test system: Mus musculus; assay: Toxicity in CD1 mouse assessed as glutamic-pyruvate transaminase level at 450 mg/kg, po after 3 days; type: organism-based; design: dose 450 mg/kg, route oral; conditions: in vivo, 72 h; method in brief: as §4
[18] = test system: Mus musculus; assay: Toxicity in CD1 mouse assessed as glutamic-pyruvate transaminase level at 300 mg/kg, ip after 3 days; type: organism-based; design: dose 300 mg/kg, route intraperitoneal; conditions: in vivo, 72 h; method in brief: as §4
[19] = test system: Mus musculus; assay: Toxicity in CD1 mouse assessed as glutamic-oxalacetate transaminase level at 450 mg/kg, po after 3 days; type: organism-based; design: dose 450 mg/kg, route oral; conditions: in vivo, 72 h; method in brief: as §4
[20] = test system: Mus musculus; assay: Toxicity in CD1 mouse liver at 300 mg/kg, ip after 3 days by histological study; type: organism-based; design: dose 300 mg/kg, route intraperitoneal; conditions: in vivo, 72 h; method in brief: as §1
[21] = test system: Mus musculus; assay: Toxicity in CD1 mouse assessed as glutamic-oxalacetate transaminase level at 300 mg/kg, ip after 3 days; type: organism-based; design: dose 300 mg/kg, route intraperitoneal; conditions: in vivo, 72 h; method in brief: as §4
[22] = test system: Mus musculus; assay: Toxicity in CD1 mouse liver at 450 mg/kg, po after 3 days by histological study; type: organism-based; design: dose 450 mg/kg, route oral; conditions: in vivo, 72 h; method in brief: as §1
[23] = test system: Mus musculus; assay: Toxicity in CD1 mouse intestine at 450 mg/kg, po after 3 days by histological study; type: organism-based; design: dose 450 mg/kg, route oral; conditions: in vivo, 72 h; method in brief: as §1
[24] = test system: Mus musculus; assay: Toxicity in CD1 mouse intestine at 300 mg/kg, ip after 3 days by histological study; type: organism-based; design: dose 300 mg/kg, route intraperitoneal; conditions: in vivo, 72 h; method in brief: as §1
[25] = test system: Mus musculus; assay: Toxicity in CD1 mouse kidney at 450 mg/kg, po after 3 days by histological study; type: organism-based; design: dose 450 mg/kg, route oral; conditions: in vivo, 72 h; method in brief: as §1
[26] = test system: Mus musculus; assay: Toxicity in CD1 mouse kidney at 300 mg/kg, ip after 3 days by histological study; type: organism-based; design: dose 300 mg/kg, route intraperitoneal; conditions: in vivo, 72 h; method in brief: as §1
[27] = test system: Mus musculus; assay: Toxicity in CD1 mouse assessed as increase in weight respect to day zero at 450 mg/kg, po after 3 days; conditions: in vivo, 72 h

Compound	Activity [1]	Activity [2]	Activity [3]	Activity [4]	Activity [5]	Activity [6]	inhibition of growth at 5 µM [7] [%]	Activity [9]	Activity [10] [%]	Activity [12] [µL⁻¹]	Activity [13] [µL⁻¹]	Activity [14] [g/dL]	Activity [15] [g/dL]	Activity [17] [IU/L]	Activity [18] [IU/L]	Activity [19] [IU/L]	Activity [20]	Activity [21] [IU/L]	Activity [22]	Activity [23]	other results
CCCCCCCOC(=O)N/N=C/C=C/c1ccc([N+](=O)[O-])o1	Non-toxic	Non-toxic	Non-toxic	Non-toxic	Non-toxic	Non-toxic	90	Non-toxic	4	9010	11100	13.4	14.2	62.7	46.1	139	Toxic	77.7	Toxic	Non-toxic	Activity [8]: 0%; Activity [11]: Non-toxic; Activity [16]: 39.4%; Activity [24]: Non-toxic; Activity [25]: Non-toxic; Activity [26]: Non-toxic
CCCCCCCCOC(=O)N/N=C/C=C/c1ccc([N+](=O)[O-])o1	Non-toxic	Non-toxic	Non-toxic	Non-toxic	Non-toxic	Non-toxic	92	Non-toxic	1	7750	10600	13.9	13.4	70.2	50.7	84	Toxic	57	Toxic	Non-toxic	Activity [24]: Non-toxic; Activity [25]: Toxic; Activity [26]: Non-toxic; Activity [27]: 2%
